TAAR1 antag – human TAAR1 antagonism | CHO RD-HGA16 TAAR1, Fluo-8 calcium fluorescence, antagonist | AID 624466 | inhibition, % at 3 µM | Q96RJ0 | actives 1.5% (n = 360,000);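 active = inhibition above a per-plate cutoff, the mean inhibition of test compounds on that plate plus 3 SD, cut at about 49% in these data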;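 note: 0% = DMSO plus EC80 beta-PEA response and 100% = DMSO alone without agonist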
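Test system: hTAAR1-expressing CHO RD-HGA16 cells, Gα16-coupled; Probe or stimulus: EC80 β-phenethylamine stimulus; Compound dosing: single nominal final test compound concentration of 3 µM; Timing: 140 s kinetic read after compound, 140 s after agonist; Signal: Fluo-8 calcium-sensitive fluorescence; Measure: % inhibition of agonist calcium response; Controls: DMSO and EC80 PEA controls.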
TAAR1 ag – agonists of human TAAR1; activation, % at 3 µM; CHO RD-HGA16 TAAR1, Fluo-8 calcium fluorescence; vehicle wells 0%, saturating PEA agonist 100%; AID 624467; Q96RJ0; actives 0.99% (n = 360,000);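 active = activation above the mean activation of all test compounds in the run plus 3 SD, cut at about 38% in these data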
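Benchmarks: low control DMSO, high control PEA (EC100); System: CHO RD-HGA16 cells carrying human TAAR1 plus Gα16; Detection: Fluo-8 fluorescence, 5 s baseline then 140 s kinetic read; Schedule: 17-24 h plating, Fluo-8 75 min 37 °C, 30 min RT; Read-out basis: % activation from peak over basal fluorescence ratio, DMSO-to-PEA scaled.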
NTR1 ag – NTR1 (human) agonism; AID 493036; activation, % at 20 µM; NTR1-U2OS beta-arrestin-GFP spot imaging, agonist mode; P30989; actives 0.17% (n = 330,000);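 active = activation at or above 40% of the spot to cytoplasm intensity ratio, with at least 20 cells analyzed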;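 note: 0% = DMSO without peptide and 100% = 100 nM NTR1 peptide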
Target sequence (P30989 whole entry, looked up): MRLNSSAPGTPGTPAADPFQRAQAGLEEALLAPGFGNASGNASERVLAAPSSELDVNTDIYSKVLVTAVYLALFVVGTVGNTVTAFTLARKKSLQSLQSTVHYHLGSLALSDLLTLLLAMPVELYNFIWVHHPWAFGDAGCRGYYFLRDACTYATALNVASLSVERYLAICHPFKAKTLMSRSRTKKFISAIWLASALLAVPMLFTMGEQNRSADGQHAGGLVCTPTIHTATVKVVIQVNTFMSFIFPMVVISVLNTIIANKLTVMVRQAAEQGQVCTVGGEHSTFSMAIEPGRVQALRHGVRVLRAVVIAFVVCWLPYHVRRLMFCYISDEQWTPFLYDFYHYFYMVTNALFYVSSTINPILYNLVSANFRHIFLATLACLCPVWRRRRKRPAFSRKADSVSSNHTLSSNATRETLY
CHO parental Ca – counter-screen for OX1R antagonists: effect in parental CHO cells | parental CHO-K1, ATP-induced calcium, Fluo-8 fluorescence | inhibition, % at 5.6 µM | actives 0.63% (n = 330,000);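 active = inhibition above that plate's mean sample inhibition plus 3 SD, cut at about 26% in these data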;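 note: 0% = ATP-challenged DMSO wells and 100% = DMSO wells without ATP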
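Test system: untransfected parental CHO cell line; also added: ATP stimulus; dosing: 5.6 µM, single dose; signal: calcium-sensitive Fluo-8 fluorescence; measure: percent inhibition of ATP-evoked calcium rise, normalized to controls; benchmarks: low control ATP plus DMSO, high control DMSO only; replication: one well per compound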
OX1R antag-1 – blocks the human orexin 1 receptor | inhibition, % at 5 µM | CHO/OX1R cells, Fluo-8 calcium fluorescence, orexin A | actives 0.43% (n = 330,000);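 active = inhibition above its plate's threshold, mean inhibition of all tested compounds on the plate plus 3 SD, cut at about 37% in these data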;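 note: 0% = orexin A challenge wells and 100% = SB-334867-A antagonist wells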
OX1R antag-2 – antagonists of human orexin 1 receptor (OX1R). O43613. OX1R-expressing cells, FRET antagonist read-out. inhibition, % at 6.6 µM. actives 1.8% (n = 330,000); in the data active = inhibition mostly above about 38%, no sharp cut-off; inactive = mostly below about 40%;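 note: 0% = agonist challenge alone and 100% = reference antagonist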
An asterisk follows results filed as active. A selection: hits, their analogues and other compounds. The true share with any hit is near 4%.

COC(=O)c1ccc(CSc2nc3c(cnn3-c3ccccc3)c(=O)[nH]2)o1 was read as TAAR1 antag -5, TAAR1 ag 4, NTR1 ag 3, CHO parental Ca -16, OX1R antag-1 11 and OX1R antag-2 55*.
For Cc1noc(C)c1COc1ccccc1C(=O)N(C)Cc1ccc(C(C)(C)C)cc1 the results were TAAR1 antag 48, TAAR1 ag 24, NTR1 ag 4, CHO parental Ca 27, OX1R antag-1 48* and OX1R antag-2 12.
Screening COc1ccc(N(CC(=O)NC2CCCCC2)C(=O)c2ccc(C)s2)c(OC)c1 returned TAAR1 antag -14, TAAR1 ag -1, NTR1 ag 1, CHO parental Ca -22, OX1R antag-1 2 and OX1R antag-2 7.
For Cn1ncc2c(NCCc3ccccc3)nc(Cl)nc21 the results were TAAR1 antag 43 and TAAR1 ag 38*.
Screening CC(Oc1ccc(Br)cc1)C(=O)Nc1ccncc1 (stereo not given) returned TAAR1 antag 21, TAAR1 ag 21, NTR1 ag -1, CHO parental Ca -1, OX1R antag-1 0 and OX1R antag-2 14.
`COc1ccc(CNC(=O)c2c(C)oc3c2C(=O)c2ccccc2C3=O)cc1` gave TAAR1 antag 2, TAAR1 ag 4, NTR1 ag 7, CHO parental Ca 8, OX1R antag-1 5 and OX1R antag-2 30.
For O=C(OCC(=O)N1CCN(C(=O)c2ccco2)CC1)c1cc(-c2ccc(F)cc2)nc2ccccc12 the results were TAAR1 antag 42, TAAR1 ag 13, NTR1 ag 0, CHO parental Ca -28, OX1R antag-1 -9 and OX1R antag-2 9.
For CCc1nn(C)c2c(=O)c(=O)c2n(C)[nH]1 the results were TAAR1 antag 0, TAAR1 ag 1, NTR1 ag 1, CHO parental Ca -20, OX1R antag-1 -2 and OX1R antag-2 21.
COc1ccc(NS(=O)(=O)c2cc([N+](=O)[O-])ccc2N/N=C\c2c(C)[nH]c3ccccc23)cc1 was read as TAAR1 antag 10, TAAR1 ag 7, NTR1 ag 4, CHO parental Ca 17, OX1R antag-1 5 and OX1R antag-2 8.
`O=C(COC(=O)c1cccnc1Nc1ccccc1F)NCCN1C(=O)CSC1=O` gave TAAR1 antag -6, TAAR1 ag 3, NTR1 ag 1, CHO parental Ca -14, OX1R antag-1 15 and OX1R antag-2 55*.
Screening COC(=O)c1cn(C(=O)c2ccc(OC)cc2)c2ccccc12 returned TAAR1 antag 12, TAAR1 ag 10, NTR1 ag 5, CHO parental Ca -11, OX1R antag-1 -21 and OX1R antag-2 11.
Screening COC(=O)C(C(=O)OC)C(CC(=O)c1ccc(Br)cc1)c1ccccc1 (stereo not given) returned TAAR1 antag 0 and TAAR1 ag 1.
Screening COCc1[nH]nc2c1C(c1ccc(OC)c(OC)c1)C(C#N)=C(N)O2 (stereo not given) returned TAAR1 antag -3, TAAR1 ag 8, NTR1 ag 3, CHO parental Ca 4, OX1R antag-1 -8 and OX1R antag-2 25.
For COc1ccc(NC(=O)c2cc(-c3ccccc3OC)on2)cc1 the results were TAAR1 antag 18, TAAR1 ag 7, CHO parental Ca -18, OX1R antag-1 -1 and OX1R antag-2 45*.
CCOC(=O)C1CCCN(C(=S)Nc2ccc(S(=O)(=O)N3CCOCC3)cc2)C1 (stereo not given) was read as TAAR1 antag 33, TAAR1 ag 46*, NTR1 ag 3, CHO parental Ca 0, OX1R antag-1 -9 and OX1R antag-2 3.
For Brc1ccc(CN2CCN(Cc3c[nH]c4ccccc34)CC2)cc1 the results were TAAR1 antag 10, TAAR1 ag 38*, NTR1 ag 2, CHO parental Ca -6, OX1R antag-1 5 and OX1R antag-2 -7.
For c1ccc(-c2cc3cc4c(cc3cn2)OCO4)cc1 the results were TAAR1 antag 12, TAAR1 ag 19, NTR1 ag -1, CHO parental Ca -20, OX1R antag-1 39 and OX1R antag-2 72*.
`O=C(NCC(=O)N(Cc1cccs1)C(C(=O)NC1CCCCC1)c1ccco1)c1ccco1` (stereo not given) gave TAAR1 antag 52*, TAAR1 ag 18, NTR1 ag -1, CHO parental Ca -22, OX1R antag-1 -21 and OX1R antag-2 7.
